{
  "source": "ChEMBL document CHEMBL1158078",
  "about": "“Integerrimides A and B, cyclic heptapeptides from the latex of Jatropha integerrima” (J Nat Prod, 2006)",
  "key": {"[1]": {"system": "Human alphaherpesvirus 1", "experiment": "Antiviral activity against HSV1 ATCC VR260 by colorimetry", "assay_type": "functional, organism-based", "procedure,_shortened": "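HSV-1 strain ATCC VR 260; colorimetric method; compounds tested at 50 μg/mL; acyclovir as positive control.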"}, "[2]": {"system": "Candida albicans", "experiment": "Antimicrobial activity against Candida albicans ATCC 90028 by tetrazolium/formazan assay", "assay_type": "functional, organism-based", "procedure,_shortened": "(§1)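 Candida albicans ATCC 90028 tested by tetrazolium/formazan assay; compounds at 50 μg/mL.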"}, "[3]": {"organism": "Gallus gallus", "experiment": "Inhibition of blebbistatin-induced neurite outgrowth in chicken medulla neurons at 50 uM after 24 hrs", "assay_type": "functional"}, "[4]": {"experiment": "Toxicity against E7 chicken spinal cord neurons assessed as effect on cell viability at 50 uM after 2 days", "set-up": "species or system Gallus gallus", "conditions": "48 h"}, "[5]": {"experiment": "Toxicity against chicken medulla neurons assessed as effect on cell viability at 50 uM after 24 hrs", "set-up": "species or system Gallus gallus"}, "[6]": {"system": "IPC-298", "experiment": "Antiproliferative activity against human IPC298 cells assessed as cell density at 50 uM after 2 days", "assay_type": "functional", "procedure,_shortened": "(§2)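 IPC-298 melanoma cells grown in DMEM/Ham's F12 with stabilized L-glutamine, 10% heat-inactivated FCS, penicillin/streptomycin. Plated at 100 000 cells per cm², cultured with or without compound (10 and 50 μM) for 2 days. Viable cells counted on phase-contrast digital pictures as cells per 0.36 mm². Debris and apoptotic nuclei judged by microscopy.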"}, "[7]": {"system": "IPC-298", "experiment": "Cytotoxicity against human IPC298 cells assessed as cell debris level at 50 uM after 2 days", "assay_type": "functional, cell-based", "procedure,_shortened": "as §2"}, "[8]": {"system": "IPC-298", "experiment": "Cytotoxicity against human IPC298 cells assessed as apoptotic cell nuclei level at 50 uM after 2 days", "assay_type": "functional, cell-based", "procedure,_shortened": "as §2"}, "[9]": {"system": "Human alphaherpesvirus 1", "experiment": "Antiviral activity against HSV1 ATCC VR260 at 50 ug/mL by colorimetry", "assay_type": "functional, organism-based", "procedure,_shortened": "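Against HSV-1 strain ATCC VR 260, colorimetric method; compounds at 50 μg/mL; acyclovir as positive control.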"}, "[10]": {"system": "Plasmodium falciparum", "experiment": "Antimalarial activity against multidrug-resistant Plasmodium falciparum K1 at 10 ug/mL", "assay_type": "functional, organism-based", "procedure,_shortened": "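P. falciparum K1 maintained in continuous culture; in vitro activity quantified by microculture radioisotope technique; compounds tested at 10 μg/mL.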"}, "[11]": {"system": "Candida albicans", "experiment": "Antimicrobial activity against Candida albicans ATCC 90028 at 50 ug/mL by tetrazolium/formazan assay", "assay_type": "functional, organism-based", "procedure,_shortened": "as §1"}, "[12]": {"organism": "Gallus gallus", "experiment": "Inhibition of neurite outgrowth in E7 chicken spinal cord neurons at 50 uM after 2 days", "assay_type": "functional", "procedure,_shortened": "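Spinal cord (anterior) from 7-day chicken embryos dissociated with trypsin/DNAseI at 37 °C for 20 min, washed in HEPES-buffered medium. 50 000 cells plated per 1 cm² on polylysine/fibronectin coating in HBM with 10% FCS at 37 °C, no CO₂. Cultured with or without compound (10 or 50 μM) for 2 days; neurites scored by phase-contrast microscopy.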"}, "[13]": {"system": "Capan-2", "experiment": "Inhibition of cell migration of human Capan 2 cells at 50 uM after 20 h by scratch migration assay", "conditions": "Capan-2, 20 h"}, "[14]": {"organism": "Homo sapiens", "experiment": "Effect on cell viability of human Capan II cells assessed as cell morphology changes at 50 uM after 20 h"}, "[15]": {"system": "Mycobacterium tuberculosis", "experiment": "Antimycobacterial activity"}},
  "note": "Activity calls are given as the source filed them. The rule behind the calls is not given here. Residues, ends and D or L forms follow the SMILES beside them.",
  "data": [
    {"smiles": "Nc1nc2c(ncn2COCCO)c(=O)[nH]1", "note": "[ACYCLOVIR]", "values": [
      {"measurement": "IC50", "setting": "[1]", "value": 0.5, "unit": "µg/mL"}
    ]},
    {"smiles": "C[C@@H]1[C@H](O)[C@@H](C)/C=C/C=C/C=C/C=C/C=C/C=C/C=C/[C@H](O[C@@H]2O[C@H](C)[C@@H](O)[C@H](N)[C@@H]2O)C[C@@H]2O[C@](O)(C[C@@H](O)C[C@@H](O)[C@H](O)CC[C@@H](O)C[C@@H](O)CC(=O)O[C@H]1C)C[C@H](O)[C@H]2C(=O)O", "note": "[AMPHOTERICIN B]", "values": [
      {"measurement": "IC50", "setting": "[2]", "value": 0.08, "unit": "µg/mL"}
    ]},
    {"smiles": "CC(C)C[C@@H]1NC(=O)CNC(=O)[C@H](Cc2c[nH]c3ccccc23)NC(=O)[C@@H]2CCCN2C(=O)[C@H]([C@@H](C)O)NC(=O)[C@H](CC(C)C)NC(=O)[C@H](CC(C)C)NC1=O", "note": "[INTEGERRIMIDE A] (cyclo(GLLLTPW))", "values": [
      {"measurement": "Activity", "setting": "[3]", "value": "Active"},
      {"measurement": "Activity", "setting": "[4]", "value": "Non-toxic"},
      {"measurement": "Activity", "setting": "[5]", "value": "Non-toxic"},
      {"measurement": "Activity", "setting": "[6]", "value": 40, "unit": "%"},
      {"measurement": "Activity", "setting": "[7]", "value": "inactive"},
      {"measurement": "Activity", "setting": "[8]", "value": "inactive"},
      {"measurement": "Activity", "setting": "[9]", "value": "inactive"},
      {"measurement": "Activity", "setting": "[10]", "value": "inactive"},
      {"measurement": "Activity", "setting": "[11]", "value": "inactive"},
      {"measurement": "Activity", "setting": "[12]", "value": "Active"},
      {"measurement": "inhibition at 50 µM", "setting": "[13]", "value": 30, "unit": "%"},
      {"measurement": "Activity", "setting": "[14]", "value": "inactive"}
    ]},
    {"smiles": "CC(C)C[C@@H]1NC(=O)[C@H](C)NC(=O)[C@H](Cc2c[nH]c3ccccc23)NC(=O)[C@@H]2CCCN2C(=O)[C@H](CO)NC(=O)[C@H](C(C)C)NC(=O)[C@H](CC(C)C)NC1=O", "note": "[INTEGERRIMIDE B] (cyclo(ALLVSPW))", "values": [
      {"measurement": "Activity", "setting": "[4]", "value": "Non-toxic"},
      {"measurement": "Activity", "setting": "[5]", "value": "Non-toxic"},
      {"measurement": "Activity", "setting": "[6]", "value": 40, "unit": "%"},
      {"measurement": "Activity", "setting": "[7]", "value": "inactive"},
      {"measurement": "Activity", "setting": "[8]", "value": "inactive"},
      {"measurement": "Activity", "setting": "[9]", "value": "inactive"},
      {"measurement": "Activity", "setting": "[10]", "value": "inactive"},
      {"measurement": "Activity", "setting": "[11]", "value": "inactive"},
      {"measurement": "Activity", "setting": "[12]", "value": "Active"},
      {"measurement": "inhibition at 50 µM", "setting": "[13]", "value": 20, "unit": "%"},
      {"measurement": "Activity", "setting": "[14]", "value": "inactive"}
    ]},
    {"smiles": "NNC(=O)c1ccncc1", "note": "[ISONIAZID]", "values": [
      {"measurement": "MIC", "setting": "[15]", "value": 0.1, "unit": "µg/mL"}
    ]},
    {"smiles": "NC[C@H]1O[C@H](O[C@H]2[C@H](O)[C@@H](O[C@H]3O[C@H](CO)[C@@H](O)[C@H](N)[C@H]3O)[C@H](N)C[C@@H]2N)[C@H](O)[C@@H](O)[C@@H]1O", "note": "[KANAMYCIN]", "values": [
      {"measurement": "MIC", "setting": "[15]", "value": 2.5, "unit": "µg/mL"}
    ]},
    {"smiles": "CO[C@H]1/C=C/O[C@@]2(C)Oc3c(C)c(O)c4c(O)c(c(/C=N/N5CCN(C)CC5)c(O)c4c3C2=O)NC(=O)/C(C)=C\\C=C\\[C@H](C)[C@H](O)[C@@H](C)[C@@H](O)[C@@H](C)[C@H](OC(C)=O)[C@@H]1C", "note": "[RIFAMPIN]", "values": [
      {"measurement": "MIC", "setting": "[15]", "value": 0.0023, "unit": "µg/mL"}
    ]}
  ]
}
